Results gathered from unrelated publications.
Compare with care: the assays were run in different laboratories.
Target: Ephrin type-B receptor 4 (EPHB4, Homo sapiens, UniProt P54760)

SMILES | test | conditions | endpoint | value
COc1ccc(COc2ccc(Cc3cnc(N)nc3N)cc2OC)cc1 | cell-free assay | 0.5 µM | remaining signal | 90.5%
Cc1cnc(NC2CCOCC2)nc1-n1cnc(C(=O)NC(CN)c2cc(F)cc(Cl)c2)c1 (stereo not drawn) | enzyme activity, inhibitor, radiometric | 1 µM | remaining activity | 89%
O=C(Nc1cnn(-c2csc(C(=O)NC3COC3)c2)c1)Nc1c(F)cccc1Cl | enzyme activity, inhibitor | 5 µM | remaining activity | 98.1%
COc1cc2c(Nc3ccc(Br)cc3F)ncnc2cc1OCC1CCN(C)CC1 | cell-free assay | 0.5 µM | remaining signal | 13%
Cc1c[nH]c2nccc(Oc3c(F)cc(Nc4cc(Cl)nc(N)n4)cc3F)c12 | cell-free assay, competition with immobilised ligand | 0.1 µM | remaining binding | 100%
CCCOc1ccc(OC)c(F)c1C(=O)c1ccc(C(=O)N[C@@H]2CNC[C@H]2NC(=O)c2ccc3[nH]ncc3c2)cc1 | enzyme activity, inhibitor | 10 µM | remaining activity | 79%
Nc1ncnc2occ(-c3ccc(NC(=O)Nc4cc(C(F)(F)F)ccc4F)cc3)c12 | cell-free assay | 20 µM | remaining signal | 0%
Cc1cc(NC(=O)c2cccc(S(F)(F)(F)(F)F)c2)cc(-n2ccn3nc(-c4cccnc4)cc23)c1 | cell-free assay, competition with immobilised ligand | 1 µM | remaining binding | 100%
COc1cc(Nc2cnc(C#N)c(O[C@H](C)CN(C)C)n2)ncc1-c1cnn(C)c1 | enzyme activity, inhibitor, radiometric | 1 µM | remaining activity | 96%
Oc1cccc(-c2nc(N3CCOCC3)c3oc4ncccc4c3n2)c1 | enzyme activity, inhibitor | 10 µM | remaining activity | 86%
COc1cc(Cl)c(C(=O)N[C@@H](CN[C@H]2CC[C@@H](N)CC2)Cc2ccc(C#N)cc2)cc1-c1ccc(CN[C@H](C)c2ccc(C)cc2)o1 | enzyme activity, inhibitor | 1 µM | remaining activity | 91%
Cn1c(=O)n(-c2ccc(C(C)(C)C#N)cc2)c2c3cc(-c4cnc5ccccc5c4)ccc3ncc21 | enzyme activity, inhibitor | 10 µM | remaining activity | 99%
CNCc1ccc(-c2cc(-c3nc(-c4ccc(S(=O)(=O)C(C)C)cc4)cnc3N)on2)cc1 | enzyme activity, inhibitor | 0.4 µM | inhibition | 0%
C=CC(=O)Nc1cc(Nc2nccc(Nc3cc(Cl)c(F)cc3C(C)(C)O)n2)c(OC)cc1N1CC[C@@H](N(C)C)C1 | enzyme activity, inhibitor | 1 µM | inhibition | 7%
CSc1cccnc1N1CCN(Cc2nc3ccccc3[nH]2)CC1 | cell-free assay, competition with immobilised ligand | 1 µM | remaining binding | 100%
COc1cccc2c(NCc3ccccc3)nc(-n3c(N)nc4ccccc43)nc12 | target engagement in cells, inhibitor, chemoproteomics | 20 mM | inhibition | -8.8%
C[S+]([O-])c1ccc(-c2nc(-c3ccncc3)c(-c3ccc(F)cc3)[nH]2)cc1 (stereo not drawn) | cell-free assay | 0.5 µM | remaining signal | 91.1%
O=C(N[C@H]1CCCCC/C=C\C2C[C@@]2(C(=O)O)NC(=O)[C@@H]2C[C@@H](Oc3ccncc3)CN2C1=O)OC1CCCC1 (stereo partly drawn) | cell-free assay, competition with immobilised ligand | 1 µM | remaining binding | 100%
Cc1[nH]c(/C=C2\C(=O)Nc3ccc(F)cc32)c(C)c1C(=O)N[C@H]1CCN(C(=O)N(C)C)C1 | enzyme activity, inhibitor | 1 µM | remaining activity | 101%
COc1cc(/C=C/C(=O)CC(=O)/C=C/c2ccc(O)c(OC)c2)ccc1O | enzyme activity, inhibitor | 1 µM | activity vs control | 105%
N#Cc1ccc(Nc2ccc3[nH]c(=O)[nH]c3c2)c(Cl)c1 | cell-free assay, competition with immobilised ligand | 1 µM | remaining binding | 98%
CSc1nc(C)c(-c2ccnc(Nc3ccc(N4CCOCC4)cc3)c2)[nH]1 | cell-free assay, inhibitor | 10 µM | inhibition | 18.2%
O=C(Nc1cnn(-c2csc(C(=O)NC3COC3)c2)c1)Nc1ccccc1Cl | enzyme activity, inhibitor | 5 µM | remaining activity | 97.8%
CC(C)(C)c1nc(-c2cccc(NS(=O)(=O)c3c(F)cccc3F)c2F)c(-c2ccnc(N)n2)s1 | enzyme activity, inhibitor, radiometric | 1 µM | remaining activity | 97%
Nc1cnc(N2CCc3cc(S(=O)(=O)Nc4c(F)cc(Cl)cc4F)cc(N4CCCC4=O)c32)nc1 | cell-free assay, competition with immobilised ligand | 1 µM | remaining binding | 100%
Cc1ccc(C(=O)Nc2ccc(CN3CCN(C)CC3)c(C(F)(F)F)c2)cc1C#Cc1cnc2cccnn12 | cell-free assay | 23.5 nM | remaining signal | 92%
CN(C)CC#Cc1ccc(OCCCc2sc(N3CCc4cccc(C(=O)Nc5nc6ccccc6s5)c4C3)nc2C(=O)O)c(F)c1 | cell-free assay, competition with immobilised ligand | 1 µM | remaining binding | 100%
O=C1Nc2ccc(Cl)cc2C1=Cc1cc(Cl)c(O)c(Cl)c1 | cell-free assay | 0.5 µM | remaining signal | 100%
Cc1nc(Cc2cccc(C(F)(F)F)c2)sc1-c1ccc(C(N)=O)nc1 | cell-free assay, competition with immobilised ligand | 1 µM | remaining binding | 100%
COc1cc2ncnc(Nc3ccc(Oc4ccccc4)c(C)c3C)c2cc1OC | enzyme activity, inhibitor | 1 µM | inhibition | 3%
